pIC50: −log10 of the molar value. Activity calls are given as the source filed them. No cut-off for these calls is given here.
Key:
[1] = system: BT-549; assay: Cytotoxicity in human BT549 cells incubated for 48 hrs by MTT assay; assay type: functional, cell-based; settings: BT-549, 48 h
Summary of the method: (§1)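 Cells (1 × 10^4/well) were seeded in medium with 10% FBS and left 24 h at 37 °C. Compound diluted in medium was then added, alongside a vehicle control, for 48 h. MTT (5 mg/mL stock) was added for 4 h, formazan dissolved in DMSO and absorbance read at 570 nm. IC50 taken as the concentration giving 50% inhibition.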

[2] = system: MDA-MB-453; assay: Cytotoxicity in human MDA-MB-453 cells incubated for 48 hrs by MTT assay; assay type: functional, cell-based; settings: MDA-MB-453, 48 h; summary of the method: as §1
[3] = system: HCT-116; assay: Cytotoxicity in human HCT116 cells incubated for 48 hrs by MTT assay; assay type: functional, cell-based; settings: HCT-116, 48 h
Summary of the method: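 Cells (1 × 10^4/well) were seeded in medium with 10% FBS and left 24 h at 37 °C. Compound diluted in medium was then added, alongside a vehicle control, for 48 h. MTT (5 mg/mL stock) was added for 4 h, formazan dissolved in DMSO and absorbance read at 570 nm.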

[4] = system: PC-3; assay: Cytotoxicity in human PC3 cells incubated for 48 hrs by MTT assay; assay type: functional, cell-based; settings: PC-3, 48 h; summary of the method: as §1
[5] = system: DU-145; assay: Cytotoxicity in human DU145 cells incubated for 48 hrs by MTT assay; assay type: functional, cell-based; settings: DU-145, 48 h; summary of the method: as §1
[6] = system: HCT-15; assay: Cytotoxicity in human HCT15 cells incubated for 48 hrs by MTT assay; assay type: functional, cell-based; settings: HCT-15, 48 h; summary of the method: as §1
[7] = system: Calf thymus DNA; assay: Binding affinity to calf thymus DNA assessed as increase in relative viscosity of DNA-compound complex at 5 uM by viscometry; assay type: nucleic-acid assay; settings: Bos taurus
Summary of the method: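 Viscosity titration of test compound (5 µM) into CT-DNA (50 µM) in 100 mM Tris-HCl pH 7.0. Rolling-ball viscometer, ball fall time read at angles of 20° to 70°, Peltier-held temperature, viscosity calculated at 25 °C.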

Row | SMILES | pIC50 [1] | pIC50 [2] | pIC50 [3] | pIC50 [4] | pIC50 [5] | pIC50 [6] | Activity [7]
1 | COc1cc2cc(-c3nc4cc(Cl)ccc4n3Cc3ccccc3)c3cc(OC)c(OC)cc3c2cc1OC | < 4.70 | 4.76 | < 4.70 | 4.94 | < 4.70 | 4.99 | 
2 | COc1cc2cc(-c3nc4ccc(C(=O)O)cc4[nH]3)c3cc(OC)c(OC)cc3c2cc1OC | < 4.70 | 4.97 | 5.00 | 4.99 | 4.90 | 5.08 | 
3 | O=c1[nH]cc(F)c(=O)[nH]1 [FLUOROURACIL] |  |  | 5.06 |  | 5.66 |  | 
4 | COc1cccc2c1C(=O)c1c(O)c3c(c(O)c1C2=O)C[C@@](O)(C(=O)CO)C[C@@H]3O[C@H]1C[C@H](N)[C@H](O)[C@H](C)O1 [DOXORUBICIN] |  |  |  |  | 5.72 |  | Active
5 | COc1ccc2cc(-c3nc4cc(Cl)ccc4n3Cc3ccccc3)c3cc(OC)c(OC)cc3c2c1 | < 4.70 | 5.14 | < 4.70 | < 4.70 | < 4.70 | 4.85 | 
6 | COc1ccc2cc(-c3nc4ncc(Br)cc4[nH]3)c3cc(OC)c(OC)cc3c2c1 | 5.10 | < 4.70 | < 4.70 | 4.95 | < 4.70 | < 4.70 | 
7 | COc1cc2cc(-c3nc4ccc(Br)cc4[nH]3)c3cc(OC)c(OC)cc3c2cc1OC | < 4.70 | 4.82 | < 4.70 | 4.80 | < 4.70 | < 4.70 | 
8 | COc1cc2cc(-c3nc4cc(C)cc(C)c4[nH]3)c3cc(OC)c(OC)cc3c2cc1OC | 5.15 | < 4.70 | < 4.70 | 4.74 | < 4.70 | < 4.70 | 
9 | COc1cc2cc(-c3nc4ccc(C)cc4[nH]3)c3cc(OC)c(OC)cc3c2cc1OC | < 4.70 | < 4.70 | < 4.70 | < 4.70 | 5.09 | < 4.70 | 
10 | COc1ccc2cc(-c3nc4ccc(Cl)cc4[nH]3)c3cc(OC)c(OC)cc3c2c1 | 4.85 | < 4.70 | 4.95 | 5.14 | < 4.70 | < 4.70 | Active
11 | COC(=O)c1ccc2nc(-c3cc4cc(OC)c(OC)cc4c4cc(OC)c(OC)cc34)[nH]c2c1 | < 4.70 | < 4.70 | < 4.70 | 4.78 | 4.76 | < 4.70 | 
12 | COc1cc2cc(-c3nc4ccc(Cl)cc4[nH]3)c3cc(OC)c(OC)cc3c2cc1OC | < 4.70 | 5.03 | < 4.70 | 4.72 | < 4.70 | < 4.70 | 
13 | COc1ccc2cc(-c3nc4ccccc4[nH]3)c3cc(OC)c(OC)cc3c2c1 | 4.94 | < 4.70 | < 4.70 | < 4.70 | 4.76 | < 4.70 | 
14 | COc1cc2cc(-c3nc4cc(Cl)ccc4n3Cc3cc(C)cc(C)c3)c3cc(OC)c(OC)cc3c2cc1OC | < 4.70 | 4.78 | < 4.70 | 4.89 | < 4.70 | 4.81 | 
15 | CN1CCN(c2ccc3[nH]c(-c4ccc5[nH]c(-c6ccc(O)cc6)nc5c4)nc3c2)CC1 |  |  |  |  |  |  | inactive
16 | COC(=O)Nc1nc2cc(C(=O)c3cccs3)ccc2[nH]1 [NOCODAZOLE] |  | 6.04 | 5.97 | 5.74 | 5.94 |  | 
17 | COc1ccc2nc(-c3cc4cc(OC)c(OC)cc4c4cc(OC)c(OC)cc34)[nH]c2c1 | 4.94 | 5.00 | 5.05 | 4.88 | < 4.70 | 4.99 | 
18 | COc1cc2cc(-c3nc4ccc(F)cc4[nH]3)c3cc(OC)c(OC)cc3c2cc1OC | 4.97 | < 4.70 | < 4.70 | 4.84 | < 4.70 | 5.03 | 
19 | CC[n+]1c(-c2ccccc2)c2cc(N)ccc2c2ccc(N)cc21 |  |  |  |  |  |  | Active
20 | COc1cc2cc(-c3nc4ccccc4[nH]3)c3cc(OC)c(OC)cc3c2cc1OC | < 4.70 | < 4.70 | < 4.70 | 4.89 | 4.72 | < 4.70 | 
21 | COc1cc2cc(-c3nc4ncc(Br)cc4[nH]3)c3cc(OC)c(OC)cc3c2cc1OC | < 4.70 | < 4.70 | < 4.70 | < 4.70 | 5.00 | < 4.70 | 
